Test results from ChEMBL document CHEMBL3272220, “Central nervous system active 5-oxo-1,4,5,6,7,8-hexahydrocinnolines” (J Med Chem, 1976).
Calls of active or inactive are those of the source. The rule behind the calls is not given here.

What follows are molecules tested on Mus musculus (assay: Central nervous system depressant activity in po dosed CF albino mouse assessed as induction of sedation). Settings: not given.
Format: functional, organism-based

| SMILES | Activity |
| --- | --- |
| CN(C)CCN1N=C(c2ccccc2)CC2=C1CC(C)(C)CC2=O.[O-][Cl+3]([O-])([O-])O | Dose-dependent effect |

The molecules below were run on Mus musculus (assay: Toxicity in CF albino mouse at 500 mg/kg, po). Settings: in vivo.
Format: organism-based
Design: dose 500 mg/kg, route oral

| SMILES | Activity |
| --- | --- |
| CCN(CC)CCN1N=C(c2ccccc2)CC2=C1CCCC2=O.[O-][Cl+3]([O-])([O-])O | Toxic |

Each molecule was assayed on Mus musculus (assay: Central nervous system depressant activity in CF albino mouse assessed as induction of sedation without arousability at 500 mg/kg, po). Settings: not given.
Format: functional, organism-based
Design: dose 500 mg/kg
Summary of the method: (§1)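 Male CF mice got 500 mg/kg orally as a 0.2% agar suspension. Scoring was at peak drug effect on a 0-4+ scale. Scores were judged together from percentage inhibition of spontaneous motor activity, a ptotic index based on percentage eye closure, and the degree of sedation.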

| SMILES | Activity |
| --- | --- |
| CN(C)CCN1N=C(c2ccccc2)CC2=C1CC(C)(C)CC2=O.[O-][Cl+3]([O-])([O-])O | inactive |
| CCN(CC)CCN1N=C(c2ccc(F)cc2)CC2=C1CC(C)(C)CC2=O | inactive |

Each molecule was assayed on Mus musculus (assay: Toxicity in CF albino mouse assessed as tremor at 500 mg/kg, po). Settings: in vivo.
Format: organism-based
Design: dose 500 mg/kg, route oral

| SMILES | Activity |
| --- | --- |
| CCN(CC)CCN1N=C(c2ccccc2)C(C)C2=C1CC(C)(C)CC2=O.[O-][Cl+3]([O-])([O-])O (stereo not drawn) | Toxic |
| CN(C)CCN1N=C(c2ccc(F)cc2)CC2=C1CC(C)(C)CC2=O.O.O=C(O)C(=O)O | Toxic |
| CCN(CC)CCN1N=C(c2ccc(Br)cc2)CC2=C1CC(C)(C)CC2=O | Toxic |
| CCN(CC)CCN1N=C(c2ccccc2)CC2=C1CC(C)(C)CC2=O.[O-][Cl+3]([O-])([O-])O | Toxic |
| CN(C)CCN1N=C(c2ccccc2)CC2=C1CC(C)(C)CC2=O.[O-][Cl+3]([O-])([O-])O | Toxic |
| CCN(CC)CCN1N=C(c2ccc(F)cc2)CC2=C1CC(C)(C)CC2=O | Toxic |
| CC1(C)CC(=O)c2cc(-c3ccccc3)nnc2C1 | Toxic |

What follows are molecules tested on Mus musculus (assay: Anticonvulsant activity in po dosed CF albino mouse assessed as protection against electroshock-induced seizure). Settings: not given.
Format: functional
Summary of the method: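 Male CF mice were dosed orally, with the vehicle for po dosing being a 0.2% agar suspension. Protection against electroshock-induced seizures was examined at 500 mg/kg po. Activity is reported as ED50 in mg/kg po.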

| SMILES | ED50 |
| --- | --- |
| CC1=NNC2=C(C1)C(=O)CC(C)(C)C2 | inactive |
| CN1N=C(c2ccccc2)CC2=C1CC(C)(C)CC2=O | inactive |
| CCN(CC)CCN1N=C(c2ccc(OC)cc2)CC2=C1CC(C)(C)CC2=O.[O-][Cl+3]([O-])([O-])O | 300 mg/kg |
| CN(C)CCN/N=C1/CC(C)(C)CC2=C1CC(c1ccccc1)=NN2CCN(C)C | inactive |
| CC1(C)CC(=O)C(CC(=O)c2ccccc2)=C(NNC(=N)N)C1 | inactive |
| CCN(CC)CCN1N=C(c2ccccc2)C(C)C2=C1CC(C)(C)CC2=O.[O-][Cl+3]([O-])([O-])O (stereo not drawn) | 400 mg/kg |
| CCN(CC)CCN1N=C(c2ccccc2)CC2=C1CCCC2=O.[O-][Cl+3]([O-])([O-])O | 200 mg/kg |
| CN(C)CCN1N=C(c2ccc(F)cc2)CC2=C1CC(C)(C)CC2=O.O.O=C(O)C(=O)O | inactive |
| CCN(CC)CCN1N=C(c2ccc(Br)cc2)CC2=C1CC(C)(C)CC2=O | 100 mg/kg |
| CCN(CC)CCN1N=C(c2ccccc2)CC2=C1CC(C)(C)CC2=O.[O-][Cl+3]([O-])([O-])O | 225 mg/kg |
| CN(C)CCN1N=C(c2ccccc2)CC2=C1CC(C)(C)CC2=O.[O-][Cl+3]([O-])([O-])O | 500 mg/kg |
| CCN(CC)CCN1N=C(c2ccc(F)cc2)CC2=C1CC(C)(C)CC2=O | 150 mg/kg |
| CC1(C)CC(=O)c2cc(-c3ccccc3)nnc2C1 | 500 mg/kg |

Each molecule was assayed on Mus musculus (assay: Central nervous system depressant activity in CF albino mouse assessed as induction of sedation at 500 mg/kg, po). Settings: not given.
Format: functional, organism-based
Design: dose 500 mg/kg
Summary of the method: as §1

| SMILES | Activity |
| --- | --- |
| CCN(CC)CCN1N=C(c2ccc(OC)cc2)CC2=C1CC(C)(C)CC2=O.[O-][Cl+3]([O-])([O-])O | inactive |
| CC1(C)CC(=O)C(CC(=O)c2ccccc2)=C(NNC(=N)N)C1 | inactive |
| CCN(CC)CCN1N=C(c2ccccc2)C(C)C2=C1CC(C)(C)CC2=O.[O-][Cl+3]([O-])([O-])O (stereo not drawn) | inactive |
| CCN(CC)CCN1N=C(c2ccc(Br)cc2)CC2=C1CC(C)(C)CC2=O | Active |
| CCN(CC)CCN1N=C(c2ccccc2)CC2=C1CC(C)(C)CC2=O.[O-][Cl+3]([O-])([O-])O | Active |
| CC1(C)CC(=O)c2cc(-c3ccccc3)nnc2C1 | inactive |

What follows are molecules tested on Mus musculus (assay: Antidepressant activity in CF albino mouse assessed as inhibition of reserpine-induced hypothermia at 25 mg/kg, po relative to control). Settings: not given.
Format: functional
Summary of the method: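 Oral dosing was 25 mg/kg in 0.2% agar suspension to male CF mice. Antagonism of reserpine-induced hypothermia was measured and graded on a plus-scale.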

| SMILES | inhibition in vivo at 25 mg/kg [%] |
| --- | --- |
| CC1=NNC2=C(C1)C(=O)CC(C)(C)C2 | 0 |
| CN1N=C(c2ccccc2)CC2=C1CC(C)(C)CC2=O | 51 |
| CCN(CC)CCN1N=C(c2ccc(OC)cc2)CC2=C1CC(C)(C)CC2=O.[O-][Cl+3]([O-])([O-])O | 0 |
| CC1(C)CC(=O)C(CC(=O)c2ccccc2)=C(NNC(=N)N)C1 | 76 |
| CCN(CC)CCN1N=C(c2ccccc2)C(C)C2=C1CC(C)(C)CC2=O.[O-][Cl+3]([O-])([O-])O (stereo not drawn) | 0 |
| CCN(CC)CCN1N=C(c2ccccc2)CC2=C1CCCC2=O.[O-][Cl+3]([O-])([O-])O | 26 |
| CN(C)CCN1N=C(c2ccc(F)cc2)CC2=C1CC(C)(C)CC2=O.O.O=C(O)C(=O)O | 26 |
| CCN(CC)CCN1N=C(c2ccc(Br)cc2)CC2=C1CC(C)(C)CC2=O | 26 |
| CCN(CC)CCN1N=C(c2ccccc2)CC2=C1CC(C)(C)CC2=O.[O-][Cl+3]([O-])([O-])O | 26 |
| CN(C)CCN1N=C(c2ccccc2)CC2=C1CC(C)(C)CC2=O.[O-][Cl+3]([O-])([O-])O | 26 |
| CCN(CC)CCN1N=C(c2ccc(F)cc2)CC2=C1CC(C)(C)CC2=O | 26 |
| CC1(C)CC(=O)c2cc(-c3ccccc3)nnc2C1 | 26 |

These molecules were tested on Mus musculus (assay: Toxicity in CF albino mouse assessed as mild convulsion at 500 mg/kg, po). Settings: in vivo.
Format: organism-based
Design: dose 500 mg/kg, route oral

| SMILES | Activity |
| --- | --- |
| CCN(CC)CCN1N=C(c2ccccc2)C(C)C2=C1CC(C)(C)CC2=O.[O-][Cl+3]([O-])([O-])O (stereo not drawn) | Toxic |
| CN(C)CCN1N=C(c2ccc(F)cc2)CC2=C1CC(C)(C)CC2=O.O.O=C(O)C(=O)O | Toxic |
| CCN(CC)CCN1N=C(c2ccc(Br)cc2)CC2=C1CC(C)(C)CC2=O | Toxic |
| CCN(CC)CCN1N=C(c2ccccc2)CC2=C1CC(C)(C)CC2=O.[O-][Cl+3]([O-])([O-])O | Toxic |
| CN(C)CCN1N=C(c2ccccc2)CC2=C1CC(C)(C)CC2=O.[O-][Cl+3]([O-])([O-])O | Toxic |
| CCN(CC)CCN1N=C(c2ccc(F)cc2)CC2=C1CC(C)(C)CC2=O | Toxic |
| CC1(C)CC(=O)c2cc(-c3ccccc3)nnc2C1 | Toxic |

These molecules were tested on Mus musculus (assay: Antidepressant activity in CF albino mouse assessed as potentiation of dopa-induced response at 25 mg/kg, po relative to control). Settings: not given.
Format: functional
Summary of the method: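 Male CF mice received 25 mg/kg orally in 0.2% agar suspension. The read-out was potentiation of the Dopa response. Results were graded on a plus-scale.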

| SMILES | Activity [%] |
| --- | --- |
| CC1=NNC2=C(C1)C(=O)CC(C)(C)C2 | 51 |
| CN1N=C(c2ccccc2)CC2=C1CC(C)(C)CC2=O | 26 |
| CCN(CC)CCN1N=C(c2ccc(OC)cc2)CC2=C1CC(C)(C)CC2=O.[O-][Cl+3]([O-])([O-])O | 26 |
| CC1(C)CC(=O)C(CC(=O)c2ccccc2)=C(NNC(=N)N)C1 | 51 |
| CCN(CC)CCN1N=C(c2ccccc2)C(C)C2=C1CC(C)(C)CC2=O.[O-][Cl+3]([O-])([O-])O (stereo not drawn) | 26 |
| CCN(CC)CCN1N=C(c2ccccc2)CC2=C1CCCC2=O.[O-][Cl+3]([O-])([O-])O | 51 |
| CN(C)CCN1N=C(c2ccc(F)cc2)CC2=C1CC(C)(C)CC2=O.O.O=C(O)C(=O)O | 26 |
| CCN(CC)CCN1N=C(c2ccc(Br)cc2)CC2=C1CC(C)(C)CC2=O | 26 |
| CCN(CC)CCN1N=C(c2ccccc2)CC2=C1CC(C)(C)CC2=O.[O-][Cl+3]([O-])([O-])O | 51 |
| CN(C)CCN1N=C(c2ccccc2)CC2=C1CC(C)(C)CC2=O.[O-][Cl+3]([O-])([O-])O | 51 |
| CCN(CC)CCN1N=C(c2ccc(F)cc2)CC2=C1CC(C)(C)CC2=O | 51 |
| CC1(C)CC(=O)c2cc(-c3ccccc3)nnc2C1 | 26 |

Each molecule was assayed on Mus musculus (assay: Central nervous system depressant activity in CF albino mouse assessed as inhibition of spontaneous motor activity at 500 mg/kg, po measured within 15 mins relative to control). Settings: not given.
Format: functional
Summary of the method: as §1

| SMILES | inhibition |
| --- | --- |
| CC1=NNC2=C(C1)C(=O)CC(C)(C)C2 | inactive |
| CN1N=C(c2ccccc2)CC2=C1CC(C)(C)CC2=O | inactive |
| CN(C)CCN/N=C1/CC(C)(C)CC2=C1CC(c1ccccc1)=NN2CCN(C)C | inactive |
| CCN(CC)CCN1N=C(c2ccccc2)CC2=C1CCCC2=O.[O-][Cl+3]([O-])([O-])O | inactive |
| CN(C)CCN1N=C(c2ccc(F)cc2)CC2=C1CC(C)(C)CC2=O.O.O=C(O)C(=O)O | inactive |

Same assay, conditions: 0.25 h

| SMILES | inhibition in vivo at 500 mg/kg [%] |
| --- | --- |
| CCN(CC)CCN1N=C(c2ccc(OC)cc2)CC2=C1CC(C)(C)CC2=O.[O-][Cl+3]([O-])([O-])O | 1 |
| CC1(C)CC(=O)C(CC(=O)c2ccccc2)=C(NNC(=N)N)C1 | 1 |
| CCN(CC)CCN1N=C(c2ccccc2)C(C)C2=C1CC(C)(C)CC2=O.[O-][Cl+3]([O-])([O-])O (stereo not drawn) | 1 |
| CCN(CC)CCN1N=C(c2ccc(Br)cc2)CC2=C1CC(C)(C)CC2=O | 26 |
| CCN(CC)CCN1N=C(c2ccccc2)CC2=C1CC(C)(C)CC2=O.[O-][Cl+3]([O-])([O-])O | 26 |
| CN(C)CCN1N=C(c2ccccc2)CC2=C1CC(C)(C)CC2=O.[O-][Cl+3]([O-])([O-])O | 51 |
| CCN(CC)CCN1N=C(c2ccc(F)cc2)CC2=C1CC(C)(C)CC2=O | 51 |
| CC1(C)CC(=O)c2cc(-c3ccccc3)nnc2C1 | 1 |

What follows are molecules tested on Mus musculus (assay: Central nervous system depressant activity in CF albino mouse assessed as eye closure rate at 500 mg/kg, po relative to control). Settings: not given.
Format: functional
Summary of the method: as §1

| SMILES | Activity [%] |
| --- | --- |
| CCN(CC)CCN1N=C(c2ccc(OC)cc2)CC2=C1CC(C)(C)CC2=O.[O-][Cl+3]([O-])([O-])O | 25 |
| CC1(C)CC(=O)C(CC(=O)c2ccccc2)=C(NNC(=N)N)C1 | 25 |
| CCN(CC)CCN1N=C(c2ccccc2)C(C)C2=C1CC(C)(C)CC2=O.[O-][Cl+3]([O-])([O-])O (stereo not drawn) | 25 |
| CCN(CC)CCN1N=C(c2ccc(Br)cc2)CC2=C1CC(C)(C)CC2=O | 50 |
| CCN(CC)CCN1N=C(c2ccccc2)CC2=C1CC(C)(C)CC2=O.[O-][Cl+3]([O-])([O-])O | 50 |
| CN(C)CCN1N=C(c2ccccc2)CC2=C1CC(C)(C)CC2=O.[O-][Cl+3]([O-])([O-])O | 75 |
| CCN(CC)CCN1N=C(c2ccc(F)cc2)CC2=C1CC(C)(C)CC2=O | 75 |
| CC1(C)CC(=O)c2cc(-c3ccccc3)nnc2C1 | 25 |

The molecules below were run on Mus musculus (assay: Central nervous system depressant activity in CF albino mouse assessed as induction of sedation at 25 mg/kg, po). Settings: not given.
Format: functional, organism-based
Design: dose 25 mg/kg

| SMILES | Activity |
| --- | --- |
| CCN(CC)CCN1N=C(c2ccc(F)cc2)CC2=C1CC(C)(C)CC2=O | Active |
